ChEMBL document CHEMBL3272033, “Physicochemical and pharmacological studies of some 8-substituted decahydroisoquinolines” (J Med Chem, 1976)

What was measured:
Homo sapiens [1] = organism: Homo sapiens; test: Drug absorption in buccal cavity in human at pH 9.3 after 5 mins by UV spectrometry; type: ADME, organism-based; settings: in vivo, other, pH 9.3, 5 min
How it was run: (§1)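 3 mg compound in 25 ml buffer (0.1 M phosphate pH 5.50 or 7.50; tetraborate pH 9.30) swished in the mouth for 5 min, expelled, and combined with a 10 ml water rinse. Made up to 50 ml; aliquot basified to pH 10 and ether-extracted, then back-extracted into 0.1 N HCl. UV absorbance read at λmax against Beer's law plots; the unrecovered fraction is taken as % absorbed. One to three subjects.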

Homo sapiens [2] = organism: Homo sapiens; test: Drug absorption in buccal cavity in human at pH 7.50 after 5 mins by UV spectrometry; type: ADME, organism-based; settings: in vivo, other, pH 7.5, 5 min; how it was run: as §1
[3] = Effect on transmembrane action potential in dog purkinje cells assessed as average rising velocity at 20 mg/l after 20 mins in presence of 5.4 mM/l K+ relative to control; type: functional, Canis lupus familiaris
How it was run: (§2)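 Canine Purkinje false-tendon preparations from pentobarbital-anesthetized dogs, in oxygenated Tyrode at 37 °C with KCl 2.7 or 5.4 mM. Compound given by bolus to the final bath concentration. TMAP recorded by intracellular glass microelectrode before dosing and 2–20 min after. ARV of phase 0 (V/s) and activation time (ms) expressed as % change from control at 20 min. Two preparations per compound.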

[4] = Effect on transmembrane action potential in dog purkinje cells assessed as average rising velocity at 10 mg/l after 20 mins in presence of 5.4 mM/l K+ relative to control; type: functional, Canis lupus familiaris; how it was run: as §2
Heart [5] = test: Antiarrhythmic activity in Hartley guinea pig atria assessed as change in spontaneous rate at 58.6 uM/l after 5 mins; type: functional, Cavia porcellus
How it was run: (§3)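 Spontaneously beating isolated atria held under initial tension; bath fluid changed every 10 min; stabilised about 1 h. Maximum driving rate found with 1-ms square pulses at 50% above threshold voltage, 10 s every 30 s; the frequency just before failure of following is the MDR. Control is the mean of two determinations. Spontaneous rate recorded by tachograph. Values are % change from control at peak response, generally 5–30 min.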

[6] = Effect on transmembrane action potential in dog purkinje cells assessed as change in activation time at 10 mg/l after 20 mins in presence of 5.4 mM/l K+ relative to control; type: functional, Canis lupus familiaris; how it was run: as §2
[7] = Effect on transmembrane action potential in dog purkinje cells assessed as change in amplitude at 10 mg/l after 20 mins in presence of 5.4 mM/l K+ relative to control; type: functional, Canis lupus familiaris
How it was run: (§4)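 Purkinje false tendons with attached myocardium came from adult dogs (10–15 kg) anesthetized with pentobarbital 30 mg/kg iv. Tissue was bathed in Tyrode (KCl 2.7 or 5.4 mM) gassed with 95% O2-5% CO2 at 37 °C and impaled with glass microelectrodes. Compound was given as a bolus to the final bath concentration, with records at 2–20 min. Two preparations per compound; % change from control at 20 min.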

[8] = Therapeutic index, ratio of LD50 for toxicity to ED50 for antiarrhythmic activity in ip dosed Swiss-Webster albino mouse; type: organism-based, Heart; settings: in vivo, read-out: Ratio LD50/ED50
Mus musculus [9] = test: Toxicity in ip dosed Swiss-Webster albino mouse; type: organism-based; settings: in vivo
Homo sapiens [10] = organism: Homo sapiens; test: Drug absorption in buccal cavity in human at pH 5.50 after 5 mins by UV spectrometry; type: ADME, organism-based; settings: in vivo, other, pH 5.5, 5 min; how it was run: as §1
[11] = Effect on transmembrane action potential in dog purkinje cells assessed as change in amplitude at 30 mg/l after 20 mins in presence of 2.7 mM/l K+ relative to control; type: functional, Canis lupus familiaris; how it was run: as §4
Heart [12] = test: Antiarrhythmic activity in Hartley guinea pig atria assessed as change in maximum driving rate at 58.6 uM/l after 5 mins; type: functional, Cavia porcellus; how it was run: as §3
[13] = Effect on transmembrane action potential in dog purkinje cells assessed as average rising velocity at 30 mg/l after 20 mins in presence of 2.7 mM/l K+ relative to control; type: functional, Canis lupus familiaris; how it was run: as §2
[14] = Effect on transmembrane action potential in dog purkinje cells assessed as change in amplitude at 20 mg/l after 20 mins in presence of 5.4 mM/l K+ relative to control; type: functional, Canis lupus familiaris; how it was run: as §4
[15] = Effect on transmembrane action potential in dog purkinje cells assessed as change in activation time at 30 mg/l after 20 mins in presence of 2.7 mM/l K+ relative to control; type: functional, Canis lupus familiaris; how it was run: as §2
[16] = Effect on transmembrane action potential in dog purkinje cells assessed as change in activation time at 20 mg/l after 20 mins in presence of 5.4 mM/l K+ relative to control; type: functional, Canis lupus familiaris; how it was run: as §2
Mus musculus [17] = test: Antiarrhythmic activity in ip dosed Swiss-Webster albino mouse assessed as prevention of chloroform-induced ventricular fibrillation; type: functional, Heart
Heart [18] = test: Antiarrhythmic activity in Hartley guinea pig atria assessed as change in maximum driving rate at 55.0 uM/l after 5 mins; type: functional, Cavia porcellus; how it was run: as §3
[19] = Effect on transmembrane action potential in dog purkinje cells assessed as change in amplitude at 20 mg/l after 20 mins in presence of 2.7 mM/l K+ relative to control; type: functional, Canis lupus familiaris; how it was run: as §4
Homo sapiens [20] = test: Toxicity in human assessed as numbness at 5 x 10' -5 M administered topically to buccal cavity measured up to 15 to 20 mins; type: organism-based; settings: in vivo, topical_or_ocular, 50 µM
[21] = Effect on transmembrane action potential in dog purkinje cells assessed as change in amplitude at 10 mg/l after 20 mins in presence of 2.7 mM/l K+ relative to control; type: functional, Canis lupus familiaris; how it was run: as §4
[22] = Dissociation constant, pKa of the compound in 0.01 M potassium hydrogen phthalate; type: physicochemical
How it was run: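 pKa by potentiometric titration with 0.01 M potassium hydrogen phthalate in a thermostated vessel, stirred, under nitrogen bubbling, using glass and calomel electrodes. pKa is the mean pH at half-neutralization from four titrations. Endpoints were taken from parallel tangents on either side of the inflection.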

[23] = Effect on transmembrane action potential in dog purkinje cells assessed as change in activation time at 10 mg/l after 20 mins in presence of 2.7 mM/l K+ relative to control; type: functional, Canis lupus familiaris; how it was run: as §2
[24] = Effect on transmembrane action potential in dog purkinje cells assessed as average rising velocity at 20 mg/l after 20 mins in presence of 2.7 mM/l K+ relative to control; type: functional, Canis lupus familiaris; how it was run: as §2
[25] = Effect on transmembrane action potential in dog purkinje cells assessed as average rising velocity at 10 mg/l after 20 mins in presence of 2.7 mM/l K+ relative to control; type: functional, Canis lupus familiaris; how it was run: as §2
Heart [26] = test: Antiarrhythmic activity in Hartley guinea pig atria assessed as change in spontaneous rate at 55.0 uM/l after 5 mins; type: functional, Cavia porcellus; how it was run: as §3
[27] = Effect on transmembrane action potential in dog purkinje cells assessed as change in activation time at 20 mg/l after 20 mins in presence of 2.7 mM/l K+ relative to control; type: functional, Canis lupus familiaris; how it was run: as §2
Heart [28] = test: Antiarrhythmic activity in Hartley guinea pig atria assessed as change in maximum driving rate at 32.5 uM/l after 5 mins; type: functional, Cavia porcellus; how it was run: as §3
Heart [29] = test: Antiarrhythmic activity in Hartley guinea pig atria assessed as reversible decrease in maximum driving rate compound treated for 5 mins measured up to 2 hrs post washout; type: functional, tissue-based; settings: Cavia porcellus
How it was run: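 After compound exposure the bath was washed out. Two MDR determinations were made every 15 min for up to 2 h to follow reversibility and recovery toward control. Bath fluid was changed every 10 min.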

Heart [30] = test: Antiarrhythmic activity in Hartley guinea pig atria assessed as change in spontaneous rate at 65.0 uM/l after 5 mins; type: functional, Cavia porcellus; how it was run: as §3
Heart [31] = test: Antiarrhythmic activity in Hartley guinea pig atria assessed as change in maximum driving rate at 65.0 uM/l after 5 mins; type: functional, Cavia porcellus; how it was run: as §3
Heart [32] = test: Antiarrhythmic activity in Hartley guinea pig atria assessed as change in spontaneous rate at 32.5 uM/l after 5 mins; type: functional, Cavia porcellus; how it was run: as §3
Heart [33] = test: Antiarrhythmic activity in Hartley guinea pig atria assessed as change in maximum driving rate at 36.6 uM/l after 5 mins; type: functional, Cavia porcellus; how it was run: as §3
Heart [34] = test: Antiarrhythmic activity in Hartley guinea pig atria assessed as change in spontaneous rate at 73.2 uM/l after 5 mins; type: functional, Cavia porcellus; how it was run: as §3
Heart [35] = test: Antiarrhythmic activity in Hartley guinea pig atria assessed as change in spontaneous rate at 36.6 uM/l after 5 mins; type: functional, Cavia porcellus; how it was run: as §3
Heart [36] = test: Antiarrhythmic activity in Hartley guinea pig atria assessed as change in maximum driving rate at 73.2 uM/l after 5 mins; type: functional, Cavia porcellus; how it was run: as §3
Heart [37] = test: Antiarrhythmic activity in Hartley guinea pig atria assessed as change in maximum driving rate at 30.8 uM/l after 5 mins; type: functional, Cavia porcellus; how it was run: as §3
Heart [38] = test: Antiarrhythmic activity in Hartley guinea pig atria assessed as change in spontaneous rate at 15.4 uM/l after 5 mins; type: functional, Cavia porcellus; how it was run: as §3
Heart [39] = test: Antiarrhythmic activity in Hartley guinea pig atria assessed as change in maximum driving rate at 61.6 uM/l after 5 mins; type: functional, Cavia porcellus; how it was run: as §3
Heart [40] = test: Antiarrhythmic activity in Hartley guinea pig atria assessed as change in maximum driving rate at 15.4 uM/l after 5 mins; type: functional, Cavia porcellus; how it was run: as §3
Heart [41] = test: Antiarrhythmic activity in Hartley guinea pig atria assessed as change in spontaneous rate at 30.8 uM/l after 5 mins; type: functional, Cavia porcellus; how it was run: as §3
Heart [42] = test: Antiarrhythmic activity in Hartley guinea pig atria assessed as change in spontaneous rate at 61.6 uM/l after 5 mins; type: functional, Cavia porcellus; how it was run: as §3

Compound	Drug absorption (Homo sapiens [1]) [%]	Drug absorption (Homo sapiens [2]) [%]	Activity [3] [%]	Activity [4] [%]	Activity [6] [%]	Activity [7] [%]	selectivity ratio [8]	LD50 (Mus musculus [9])	Drug absorption (Homo sapiens [10]) [%]	Activity [14] [%]	Activity [16] [%]	ED50 (Mus musculus [17]) [µmol/kg]	Activity (Homo sapiens [20])	pKa [22]	Activity (Heart [29])	Activity (Heart [30]) [%]	Activity (Heart [31]) [%]	also measured
CN1CC[C@H]2CCC[C@@H](NC(=O)c3ccc(Cl)c(Cl)c3)[C@@H]2C1 (mixture of isomers)	59.3	25.7	-58	-30	18	-11	12.7	1304	20.5	-5	42	104						Activity (Heart [5]): -41.2%; Activity [11]: -23%; Activity (Heart [12]): -45%; Activity [13]: -72%; Activity [15]: 81%
COc1cc(C(=O)O[C@@H]2CCC[C@@H]3CCN(C)C[C@H]32)cc(OC)c1OC (mixture of isomers)	69.5	19.7	-71	-50	530	-7	4.5	338	17.1	-17	300	74	Toxic	8.82				Activity (Heart [18]): -54.5%; Activity [19]: -15%; Activity [21]: -12%; Activity [23]: 131%; Activity [24]: -58%; Activity [25]: -6%; Activity (Heart [26]): -42.4%; Activity [27]: 389%
CN1CC[C@H]2CCC[C@@H](OC(=O)c3ccc(Cl)cc3)[C@H]2C1 (mixture of isomers)	86.5	43.7					4.7	1200	13.7			257	Toxic	8.9	Dose-dependent effect	-52.3	-53.3	Activity (Heart [28]): -32.2%; Activity (Heart [32]): -48.6%
CN1CC[C@H]2CCC[C@@H](OC(=O)c3ccc(Cl)cc3)[C@@H]2C1 (mixture of isomers)	84.7	42.7					5.2	757	17.4			146	Toxic	8.75		-60.5	-55.8	
CN1CC[C@H]2CCC[C@@H](OC(=O)c3ccccc3)[C@H]2C1 (relative stereo)	81.8	46					3.7	900	29.7			245	Toxic	9.05	Dose-dependent effect			Activity (Heart [33]): -24.5%; Activity (Heart [34]): -57.8%; Activity (Heart [35]): -23%; Activity (Heart [36]): -55.5%
C=C[C@H]1CN2CC[C@H]1C[C@@H]2[C@@H](O)c1ccnc2ccc(OC)cc12 [QUINIDINE]												160			Dose-dependent effect			Activity (Heart [37]): -22.8%; Activity (Heart [38]): -18.8%; Activity (Heart [39]): -36.3%; Activity (Heart [40]): -13.3%; Activity (Heart [41]): -28.6%; Activity (Heart [42]): -36.1%
